Experimental data as given in ChEMBL document CHEMBL4020757, “Lathyrol and epoxylathyrol derivatives: Modulation of Cdr1p and Mdr1p drug-efflux transporters of Candida albicans in Saccharomyces cerevisiae model” (Bioorg Med Chem, 2017).
≈ marks a conversion by molar mass, not a printed value.

Tests used:
Saccharomyces cerevisiae [1] = assay: Resistance index, ratio of MIC80 for Saccharomyces cerevisiae AD over-expressing Candida albicans CDR1 to MIC80 for Saccharomyces cerevisiae AD1-8u(-); assay type: functional
Summary of the method: (§1)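 Yeast (10⁴ cells) grown in YEPD at 30 °C for 48 h with inhibitors at 0.25-400 μM (DMSO stocks); growth read by optical density, inhibitor-free growth set as 100%. MIC80 = concentration giving 80% growth inhibition. RI = MIC80 in AD-CDR1 or AD-MDR1 divided by MIC80 in control AD1-8u⁻. Means ± SD, duplicate samples, at least three independent experiments.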

Saccharomyces cerevisiae [2] = assay: Resistance index, ratio of MIC80 for Saccharomyces cerevisiae AD over-expressing Candida albicans MDR1 to MIC80 for Saccharomyces cerevisiae AD1-8u(-); assay type: functional; summary of the method: as §1
Candida albicans [3] = assay: Inhibition of Candida albicans MDR1 expressed in Saccharomyces cerevisiae AD assessed as ratio of compound MIC80 in combinantion with fluconazole to compound alone MIC80 for Saccharomyces cerevisiae AD by checkerboard method
Summary of the method: (§2)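 Checkerboard per CLSI with 10⁴ cells of AD-CDR1, AD-MDR1 or AD1-8u⁻, grown 48 h at 30 °C. Fluconazole 4-209 μM crossed with compound 0.25-400 μM, growth read by optical density. Compound FIC is the compound MIC in combination with fluconazole divided by its MIC alone.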

Candida albicans [4] = assay: Inhibition of Candida albicans MDR1 expressed in Saccharomyces cerevisiae AD assessed as reduction in nile red dye efflux at 70 uM after 30 mins by flow cytometry relative to control
Summary of the method: (§3)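 AD-CDR1 or AD-MDR1 cells grown in YEPD at 30 °C with shaking from OD600 0.1 to 0.25, then resuspended as a 5% suspension in 1:2 YEPD:water. Nile Red (final 7 μM) added with or without compound at 70 μM, 30 min at 30 °C. Cells washed twice and 10,000 cells analysed by flow cytometry. Efflux rate expressed relative to untreated control cells. Means ± SD, three independent experiments.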

Saccharomyces cerevisiae [5] = assay: Antifungal activity against Saccharomyces cerevisiae AD1-8u(-) after 48 hrs; assay type: functional
Summary of the method: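 S. cerevisiae AD1-8u⁻ control strain revived from glycerol stock on YEPD plates and grown in YEPD at 30 °C. 10⁴ cells exposed to compound at 0.25-400 μM for 48 h at 30 °C. Growth read as optical density, with no-inhibitor growth as 100%. MIC80 is the concentration giving 80% growth inhibition. Means ± SD of duplicates from at least three independent experiments.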

Candida albicans [6] = assay: Inhibition of Candida albicans CDR1 expressed in Saccharomyces cerevisiae AD assessed as ratio of compound MIC80 in combinantion with fluconazole to compound alone MIC80 for Saccharomyces cerevisiae AD by checkerboard method; summary of the method: as §2
Saccharomyces cerevisiae [7] = assay: Potentiation of fluconazole-induced antifungal activity against Saccharomyces cerevisiae AD1-8u(-) by checkerboard method; assay type: functional
Summary of the method: (§4)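 Checkerboard per CLSI in AD1-8u⁻ control, AD-CDR1 or AD-MDR1 cells (10⁴ cells) grown 48 h at 30 °C. Fluconazole 4-209 μM crossed with compound 0.25-400 μM. Growth read by optical density. FIC of each agent is its MIC in combination divided by its MIC alone. FICI is the sum of the fluconazole and compound FICs, with values below 0.5 taken as synergy.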

Saccharomyces cerevisiae [8] = assay: Antifungal activity against Saccharomyces cerevisiae AD over-expressing Candida albicans CDR1 after 48 hrs; assay type: functional; summary of the method: as §1
[9] = Lipophilicity, log P of the compound; assay type: physicochemical; conditions: octanol/water
Saccharomyces cerevisiae [10] = assay: Synergistic antifungal activity against Saccharomyces cerevisiae AD1-8u(-) assessed as ratio of compound MIC80 in combinantion with fluconazole to compound alone MIC80 by checkerboard method; assay type: functional; summary of the method: as §2
Candida albicans [11] = assay: Inhibition of Candida albicans CDR1 expressed in Saccharomyces cerevisiae AD assessed as potentiation of fluconazole-induced antifungal activity against Saccharomyces cerevisiae AD by checkerboard method; summary of the method: as §4
Candida albicans [12] = assay: Inhibition of Candida albicans MDR1 expressed in Saccharomyces cerevisiae AD assessed as potentiation of fluconazole-induced antifungal activity against Saccharomyces cerevisiae AD by checkerboard method; summary of the method: as §4
Saccharomyces cerevisiae [13] = assay: Antifungal activity against Saccharomyces cerevisiae AD over-expressing Candida albicans MDR1 after 48 hrs; assay type: functional; summary of the method: as §1
Candida albicans [14] = assay: Inhibition of Candida albicans CDR1 expressed in Saccharomyces cerevisiae AD assessed as reduction in nile red dye efflux at 70 uM after 30 mins by flow cytometry relative to control; summary of the method: as §3

| SMILES | Ratio (Saccharomyces cerevisiae [1]) | Ratio (Saccharomyces cerevisiae [2]) | Ratio (Candida albicans [3]) | inhibition (Candida albicans [4]) | MIC80 (Saccharomyces cerevisiae [5]) | Ratio (Candida albicans [6]) | fractional inhibitory concentration index (FICI) (Saccharomyces cerevisiae [7]) | MIC80 (Saccharomyces cerevisiae [8]) | logP [9] | Ratio (Saccharomyces cerevisiae [10]) | fractional inhibitory concentration index (FICI) (Candida albicans [11]) | fractional inhibitory concentration index (FICI) (Candida albicans [12]) | MIC80 (Saccharomyces cerevisiae [13]) | inhibition (Candida albicans [14]) |
| --- | --- | --- | --- | --- | --- | --- | --- | --- | --- | --- | --- | --- | --- | --- |
| CCCCC(CC)C(=O)O[C@@H]1[C@@H]2[C@@H](OC(=O)C(CC)CCCC)[C@]3(CC[C@H]4[C@@H](/C=C(\C)C(=O)[C@@]2(O)C[C@@H]1C)C4(C)C)CO3 (stereo not given in full) | 0.96 | 0.96 | 1 | 20% | 830 µM (≈ 500 µg/mL) | 1 | 2 | 799 µM (≈ 482 µg/mL) | 6.45 | 1 | 1.4 | 1.3 | 800 µM (≈ 482 µg/mL) | 30% |
| C/C1=C\[C@@H]2[C@H](CC[C@]3(CO3)[C@H](OC(=O)c3ccc(C)cc3)[C@H]3[C@@H](OC(=O)c4ccc(C)cc4)[C@@H](C)C[C@]3(O)C1=O)C2(C)C | 0.92 | 0.94 | 1 | 25% | 853 µM (≈ 500 µg/mL) | 1 | 2 | 789 µM (≈ 463 µg/mL) | 5 | 1 | 1.4 | 1.3 | 803 µM (≈ 471 µg/mL) | 30% |
| COc1ccc(C(=O)O[C@@H]2[C@@H]3[C@@H](OC(=O)c4ccc(OC)cc4)[C@]4(CC[C@H]5[C@@H](/C=C(\C)C(=O)[C@@]3(O)C[C@@H]2C)C5(C)C)CO4)cc1 | 0.95 | 1.06 | 1 | 80% | 809 µM (≈ 501 µg/mL) | 1 | 2 | 776 µM (≈ 480 µg/mL) | 4.51 | 1 | 1.4 | 1.3 | 861 µM (≈ 533 µg/mL) | 10% |
| C=C1CC[C@H]2[C@@H](/C=C(\C)C(=O)[C@@]3(O)C[C@H](C)[C@H](O)[C@@H]3[C@H]1OC(=O)c1cccc(OC)c1)C2(C)C | 0.92 | 1.05 | 1 | 35% | 1070 µM (≈ 500 µg/mL) | 1 | 2 | 992 µM (≈ 465 µg/mL) | 3.42 | 1 | 1.4 | 1.3 | 1120 µM (≈ 526 µg/mL) | 80% |
| C/C1=C\[C@@H]2[C@H](CC[C@]3(CO3)[C@H](O)[C@H]3[C@@H](O)[C@@H](C)C[C@]3(O)C1=O)C2(C)C | 4 | 4 | 1 | 85% | 714 µM (≈ 250 µg/mL) | 1 | 2 | 2800 µM (≈ 981 µg/mL) | 1.91 | 1 | 1.4 | 1.3 | 2800 µM (≈ 981 µg/mL) | 30% |
| CCCC(=O)O[C@@H]1[C@@H]2[C@@H](OC(C)=O)[C@]3(CC[C@H]4[C@@H](/C=C(\C)C(=O)[C@@]2(OC(C)=O)C[C@@H]1C)C4(C)C)CO3 |  | 0.9 | 1 | 25% | 992 µM (≈ 501 µg/mL) | 1 | 2 | 1000 µM (≈ 505 µg/mL) | 2.5 | 1 | 1.4 | 1.3 | 901 µM (≈ 455 µg/mL) | 10% |
| C/C1=C\[C@@H]2[C@H](CC[C@]3(CO3)[C@H](OC(=O)c3ccccc3)[C@H]3[C@@H](OC(=O)c4ccccc4)[C@@H](C)C[C@]3(OC(=O)c3ccccc3)C1=O)C2(C)C | 0.92 | 0.86 | 1 | 20% | 755 µM (≈ 500 µg/mL) | 1 | 2 | 700 µM (≈ 464 µg/mL) | 5.99 | 1 | 1.4 | 1.3 | 654 µM (≈ 433 µg/mL) | 10% |
| C=C1CC[C@H]2[C@@H](/C=C(\C)C(=O)[C@@]3(O)C[C@H](C)[C@H](O)[C@@H]3[C@H]1OC(=O)c1cccc(Br)c1)C2(C)C | 0.93 | 0.91 | 1 | 30% | 968 µM (≈ 501 µg/mL) | 1 | 2 | 901 µM (≈ 466 µg/mL) | 3.11 | 1 | 1.4 | 1.3 | 884 µM (≈ 457 µg/mL) | 85% |
| C=C1CC[C@H]2[C@@H](/C=C(\C)C(=O)[C@@]3(O)C[C@H](C)[C@H](O)[C@@H]3[C@H]1OC(=O)/C=C/c1ccccc1)C2(C)C | 0.92 | 0.93 | 1 | 30% | 1080 µM (≈ 500 µg/mL) | 1 | 2 | 993 µM (≈ 461 µg/mL) | 3.93 | 1 | 1.4 | 1.3 | 1010 µM (≈ 470 µg/mL) | 65% |
